Test results: ChEMBL document CHEMBL2086372 (ACS Med Chem Lett, 2012)
Activity calls are given as the source filed them. The calls are words filed in the database; no cut-off is given here.

Experiments:
[1] = molecular target: T1, 5-hydroxytryptamine receptor 1A (Homo sapiens, UniProt P08908); experiment: Displacement of [3H]8-OH-DPAT from human 5HT1A receptor expressed in HeLa cells after 30 mins; type: cell-based
T1 sequence (P08908 whole entry): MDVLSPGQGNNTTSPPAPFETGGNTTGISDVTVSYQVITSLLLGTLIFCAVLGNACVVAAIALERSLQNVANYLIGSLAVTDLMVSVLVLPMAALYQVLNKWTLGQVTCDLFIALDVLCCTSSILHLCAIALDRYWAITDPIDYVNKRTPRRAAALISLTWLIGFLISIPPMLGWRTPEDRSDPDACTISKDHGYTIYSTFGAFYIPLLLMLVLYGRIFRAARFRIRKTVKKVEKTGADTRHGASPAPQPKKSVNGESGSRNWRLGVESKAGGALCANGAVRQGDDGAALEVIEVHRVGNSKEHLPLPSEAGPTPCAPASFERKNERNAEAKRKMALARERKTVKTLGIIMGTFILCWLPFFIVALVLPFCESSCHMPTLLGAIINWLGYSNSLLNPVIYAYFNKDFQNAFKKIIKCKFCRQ
In short: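 pKi is derived from displacement of [3H]-8-OH-DPAT binding at human cloned 5-HT1A receptor. Values are means ± SEMs of 3–6 separate experiments.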

[2] = molecular target: T2, Alpha-2A adrenergic receptor (Homo sapiens) (UniProt P08913); details: CHO
T2 sequence (whole entry): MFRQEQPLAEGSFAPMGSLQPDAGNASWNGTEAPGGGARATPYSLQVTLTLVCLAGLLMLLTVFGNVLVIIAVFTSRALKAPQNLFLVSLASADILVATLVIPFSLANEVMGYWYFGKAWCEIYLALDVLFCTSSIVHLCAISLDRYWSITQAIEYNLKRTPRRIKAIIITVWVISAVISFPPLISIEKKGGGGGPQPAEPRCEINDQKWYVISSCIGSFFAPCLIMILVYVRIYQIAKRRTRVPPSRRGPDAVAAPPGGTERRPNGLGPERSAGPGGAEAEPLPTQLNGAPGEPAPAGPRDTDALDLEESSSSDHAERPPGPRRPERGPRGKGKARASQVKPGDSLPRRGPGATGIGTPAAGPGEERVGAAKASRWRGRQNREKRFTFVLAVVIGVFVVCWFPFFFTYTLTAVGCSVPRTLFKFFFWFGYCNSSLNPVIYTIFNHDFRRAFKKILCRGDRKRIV

[3] = molecular target: T3, 5-hydroxytryptamine receptor 1A (Homo sapiens) (UniProt P08908); details: HeLa
T3 sequence (whole entry): T1 sequence (P08908 whole entry)

[4] = molecular target: T4, Alpha-2B adrenergic receptor (Homo sapiens) (UniProt P18089); details: CHO
T4 sequence (whole entry): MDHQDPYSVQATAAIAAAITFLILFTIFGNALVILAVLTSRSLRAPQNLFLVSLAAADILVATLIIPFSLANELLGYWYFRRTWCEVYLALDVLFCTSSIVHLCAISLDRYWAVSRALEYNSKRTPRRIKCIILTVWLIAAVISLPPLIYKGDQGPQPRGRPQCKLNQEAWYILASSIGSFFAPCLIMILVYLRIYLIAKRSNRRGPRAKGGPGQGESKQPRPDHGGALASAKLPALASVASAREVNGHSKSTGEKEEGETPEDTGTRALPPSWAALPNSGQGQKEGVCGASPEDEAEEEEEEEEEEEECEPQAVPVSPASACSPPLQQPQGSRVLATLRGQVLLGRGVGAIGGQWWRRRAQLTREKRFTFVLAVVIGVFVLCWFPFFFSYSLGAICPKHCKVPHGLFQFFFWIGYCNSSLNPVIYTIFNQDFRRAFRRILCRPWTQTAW

Mus musculus [5] = experiment: Antidepressant activity in CD1 mouse assessed as decrease in immobility time at 0.012 mg/kg, ip after 15 mins by forced swim test relative to vehicle-treated control; type: functional, organism-based; parameters: dose 0.012 mg/kg
In short: (§1)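 Mouse forced swimming test with immobility time as the read-out. Single ip doses were 0.012, 0.025, 0.05, 0.2 or 0.5 mg/kg, with fluoxetine 20 mg/kg ip as reference. Results are compared against vehicle-treated mice and given as means ± SEMs of 8–9 animals.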

Mus musculus [6] = experiment: Antidepressant activity in CD1 mouse assessed as decrease in immobility time at 0.05 mg/kg, ip after 15 mins by forced swim test relative to vehicle-treated control; type: functional, organism-based; parameters: dose 0.05 mg/kg; in short: as §1
Mus musculus [7] = experiment: Antidepressant activity in CD1 mouse assessed as decrease in immobility time at 0.2 mg/kg, ip after 15 mins by forced swim test relative to vehicle-treated control; type: functional, organism-based; parameters: dose 0.2 mg/kg; in short: as §1
[8] = molecular target: T5, Alpha-2C adrenergic receptor (Homo sapiens) (UniProt P18825); experiment: Agonist activity at human alpha2C adrenoceptor expressed in CHO cells assessed as extracellular acidification measured after 4 mins by cytosensor microphysiometric analysis relative to control; type: functional, cell-based
T5 sequence (whole entry): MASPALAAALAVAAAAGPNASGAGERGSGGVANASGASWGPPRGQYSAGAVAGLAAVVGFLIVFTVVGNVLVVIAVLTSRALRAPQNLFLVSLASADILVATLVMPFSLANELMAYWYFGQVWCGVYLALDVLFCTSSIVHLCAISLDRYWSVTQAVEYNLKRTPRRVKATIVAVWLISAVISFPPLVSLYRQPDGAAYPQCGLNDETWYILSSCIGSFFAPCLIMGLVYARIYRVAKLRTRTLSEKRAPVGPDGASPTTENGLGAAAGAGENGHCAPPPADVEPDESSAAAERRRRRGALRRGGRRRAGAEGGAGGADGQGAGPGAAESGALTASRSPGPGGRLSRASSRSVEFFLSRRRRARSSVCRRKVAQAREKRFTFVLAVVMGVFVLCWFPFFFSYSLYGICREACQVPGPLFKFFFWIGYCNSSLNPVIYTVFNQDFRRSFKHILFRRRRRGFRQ
In short: (§2)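 Binding and functional assays run on CHO cells expressing recombinant human α2-AR subtypes. Functional read-outs are agonist potency (pEC50) with intrinsic activity (ia), or antagonist pKb. Affinity is reported as pKi. Values are means ± SEMs of 3–6 separate experiments.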

Mus musculus [9] = experiment: Antidepressant activity in CD1 mouse assessed as decrease in immobility time at 0.025 mg/kg, ip after 15 mins by forced swim test relative to vehicle-treated control; type: functional, organism-based; parameters: dose 0.025 mg/kg; in short: as §1
Mus musculus [10] = experiment: Antidepressant activity in CD1 mouse assessed as decrease in immobility time at 0.5 mg/kg, ip after 15 mins by forced swim test relative to vehicle-treated control; type: functional, organism-based; parameters: dose 0.5 mg/kg; in short: as §1
[11] = molecular target: T6, Alpha-2B adrenergic receptor (Homo sapiens, UniProt P18089); experiment: Agonist activity at human alpha2B adrenoceptor expressed in CHO cells assessed as extracellular acidification measured after 4 mins by cytosensor microphysiometric analysis
T6 sequence (P18089 whole entry): T4 sequence (whole entry)

Mus musculus [12] = experiment: Effect on morphine-dependence in CD1 mouse assessed as decrease in naloxone-precipitated rearing at 0.025 mg/kg, ip administered acutely 15 mins prior to naloxone challenge relative to vehicle-treated control; type: functional, organism-based; parameters: dose 0.025 mg/kg
In short: (§3)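 Expression of morphine dependence in mice, tested with a single acute ip dose (racemate 0.05 mg/kg, enantiomers 0.025 mg/kg). Withdrawal was precipitated by naloxone in control and morphine-treated mice. Scored signs were jumping frequency and somatic signs (rearing, forepaw tremors, teeth chatter). Groups were compared with vehicle and with the morphine group.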

Mus musculus [13] = experiment: Effect on morphine-dependence in CD1 mouse assessed as decrease in naloxone-precipitated jumping at 0.025 mg/kg, ip administered chronically 15 mins prior to each morphine challenge relative to vehicle-treated control; type: functional, organism-based; parameters: dose 0.025 mg/kg
In short: (§4)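 Acquisition of morphine dependence in mice, tested with repeated ip dosing (racemate 0.05 mg/kg, enantiomers 0.025 mg/kg). Withdrawal was precipitated by naloxone. Scored signs were jumping frequency and somatic signs (rearing, forepaw tremors, teeth chatter). Groups were compared with vehicle and with the morphine group.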

Mus musculus [14] = experiment: Effect on morphine-dependence in CD1 mouse assessed as decrease in naloxone-precipitated teeth chatter at 0.025 mg/kg, ip administered chronically 15 mins prior to each morphine challenge relative to vehicle-treated control; type: functional, organism-based; parameters: dose 0.025 mg/kg; in short: as §4
Mus musculus [15] = experiment: Effect on morphine-dependence in CD1 mouse assessed as decrease in naloxone-precipitated teeth chatter at 0.025 mg/kg, ip administered acutely 15 mins prior to naloxone challenge relative to vehicle-treated control; type: functional, organism-based; parameters: dose 0.025 mg/kg; in short: as §3
Mus musculus [16] = experiment: Effect on morphine-dependence in CD1 mouse assessed as decrease in naloxone-precipitated jumping at 0.025 mg/kg, ip administered acutely 15 mins prior to naloxone challenge relative to vehicle-treated control; type: functional, organism-based; parameters: dose 0.025 mg/kg; in short: as §3
Mus musculus [17] = experiment: Antidepressant activity in CD1 mouse assessed as decrease in immobility time at 0.025 mg/kg, ip administered 15 mins prior to coadministration with yohimbine measured after 15 mins by forced swim test relative to vehicle-treated control; type: functional, organism-based; parameters: dose 0.025 mg/kg
In short: (§5)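 Forced swimming test in mice using 0.025 mg/kg ip test dose. It was combined with the 5-HT1A antagonist WAY 100635 (0.1 mg/kg, sc) or with the α2 antagonist yohimbine (1.250 mg/kg, ip). Each antagonist was also given alone. Immobility time is the read-out, given as means ± SEMs of 7–8 animals.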

[18] = molecular target: T6, Alpha-2B adrenergic receptor; experiment: Displacement of [3H]RX821002 from human alpha2B adrenoceptor expressed in CHO cells after 30 mins by scintillation counting; type: cell-based; in short: as §2
[19] = molecular target: T7, Alpha-2C adrenergic receptor (Homo sapiens, UniProt P18825); experiment: Displacement of [3H]RX821002 from human alpha2C adrenoceptor expressed in CHO cells after 30 mins by scintillation counting; type: cell-based; in short: as §2
T7 sequence (P18825 whole entry): T5 sequence (whole entry)

Mus musculus [20] = experiment: Effect on morphine-dependence in CD1 mouse assessed as decrease in naloxone-precipitated rearing at 0.025 mg/kg, ip administered chronically 15 mins prior to each morphine challenge relative to vehicle-treated control; type: functional, organism-based; parameters: dose 0.025 mg/kg; in short: as §4
Mus musculus [21] = experiment: Effect on morphine-dependence in CD1 mouse assessed as decrease in naloxone-precipitated forepaw tremors at 0.025 mg/kg, ip administered chronically 15 mins prior to each morphine challenge relative to vehicle-treated control; type: functional, organism-based; parameters: dose 0.025 mg/kg; in short: as §4
Mus musculus [22] = experiment: Antidepressant activity in CD1 mouse assessed as decrease in immobility time at 0.025 mg/kg, ip administered 30 mins prior to coadministration with WAY100635 measured after 15 mins by forced swim test relative to vehicle-treated control; type: functional, organism-based; parameters: dose 0.025 mg/kg; in short: as §5
[23] = molecular target: T8, Alpha-2A adrenergic receptor (Homo sapiens, UniProt P08913); experiment: Displacement of [3H]RX821002 from human alpha2A adrenoceptor expressed in CHO cells after 30 mins by scintillation counting; type: cell-based; in short: as §2
T8 sequence (P08913 whole entry): T2 sequence (whole entry)

Mus musculus [24] = experiment: Effect on morphine-dependence in CD1 mouse assessed as decrease in naloxone-precipitated forepaw tremors at 0.025 mg/kg, ip administered acutely 15 mins prior to naloxone challenge relative to vehicle-treated control; type: functional, organism-based; parameters: dose 0.025 mg/kg; in short: as §3
[25] = molecular target: T7, Alpha-2C adrenergic receptor; experiment: Agonist activity at human alpha2C adrenoceptor expressed in CHO cells assessed as extracellular acidification measured after 4 mins by cytosensor microphysiometric analysis; type: functional, cell-based; in short: as §2
Mus musculus [26] = experiment: Antidepressant activity in CD1 mouse assessed as decrease in immobility time at 1.25 mg/kg, sc measured after 15 mins by forced swim test relative to vehicle-treated control; type: functional, organism-based; parameters: dose 1.25 mg/kg
Mus musculus [27] = experiment: Antidepressant activity in CD1 mouse assessed as decrease in immobility time at 0.1 mg/kg, sc measured after 15 mins by forced swim test relative to vehicle-treated control; type: functional, organism-based; parameters: dose 0.1 mg/kg
In short: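 Mouse forced swim test scoring immobility time. The 5-HT1A-R antagonist was given alone at 0.1 mg/kg sc. Groups were compared with vehicle-treated mice, with 7–8 animals per group, and data are shown as means ± SEM.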

Structure (SMILES): Clc1cccc(Cl)c1N=C1NCCN1 [CLONIDINE]
- Ki [1]: 3.24 µM

Structure (SMILES): CC(Oc1c(Cl)cccc1Cl)C1=NCCN1 (stereo unspecified) [LOFEXIDINE]
- Ki [1]: 0.126 µM

Structure (SMILES): C=CCc1ccccc1OC(C)C1=NCCN1 (racemic) [ALLYPHENYLINE]
- pKb [2]: 7.4
- pD2 [3]: 6.86
- Ki [1]: 0.0282 µM
- pEC50 [4]: inactive
- Activity (Mus musculus [5]): inactive
- Activity (Mus musculus [6]): Active
- Activity (Mus musculus [7]): Active
- Intrinsic activity [8]: 0.9
- Activity (Mus musculus [9]): Active
- Activity (Mus musculus [10]): inactive

Structure (SMILES): C[C@H](Oc1ccccc1CC1CC1)C1=NCCN1
- EC50 [11]: 1.58 µM
- Activity (Mus musculus [12]): Active
- Ki [1]: 0.00575 µM
- Activity (Mus musculus [13]): Active
- Activity (Mus musculus [14]): Active
- Activity (Mus musculus [15]): Active
- Activity (Mus musculus [16]): Active
- Activity (Mus musculus [17]): inactive
- Ki [18]: 0.407 µM
- Ki [19]: 0.275 µM
- Activity (Mus musculus [20]): Active
- Activity (Mus musculus [21]): Active
- Activity (Mus musculus [22]): inactive
- Ki [23]: 0.0417 µM
- Intrinsic activity [8]: 0.85
- Activity (Mus musculus [24]): Active
- EC50 [25]: 0.002 µM

Structure (SMILES): COC(=O)[C@@H]1[C@H]2C[C@H]3c4[nH]c5ccccc5c4CCN3C[C@@H]2CC[C@@H]1O
- Activity (Mus musculus [26]): inactive
- Activity (Mus musculus [27]): inactive
